{"source": "ChEMBL document CHEMBL4706684", "about": "“Discovering High Potent Hsp90 Inhibitors as Antinasopharyngeal Carcinoma Agents through Fragment Assembling Approach” (J Med Chem, 2021)", "key": {"[1]": {"test_system": "L02", "assay": "Toxicity in human L02 cells assessed as induction of apoptosis at 62.5 to 1000 nM incubated for 12 hrs by Annexin-V/FITC staining based FACS analysis", "assay_type": "cell-based", "settings": "l02, 12 h, 1 µM, dose 62.5-1000 nM"}, "[2]": {"test_system": "CNE-2", "assay": "Induction of apoptosis in human CNE-2 cells assessed as reduction in HER2 protein level at 500 nM incubated for 24 hrs by immunoblot analysis", "assay_type": "functional, cell-based", "method_in_brief": "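CNE2 cells (RPMI 1640, 10% FBS, 37 °C, 5% CO₂) were incubated with inhibitor for 24 h, then lysed in RIPA buffer on ice for 30 min. Lysates were run on 8–12% SDS-PAGE and transferred to PVDF. Membranes were blocked with 5% milk and probed with primary antibodies overnight, then HRP secondaries. Detection was by chemiluminescence with actin as loading control.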"}, "[3]": {"test_system": "CNE-2", "assay": "Induction of apoptosis in human CNE-2 cells assessed as Bcl-XL degradation at 70 nM incubated for 24 hrs in presence of HSP90-alpha siRNA by immunoblot analysis", "assay_type": "functional, cell-based", "method_in_brief": "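CNE2 cells were transiently transfected with Hsp90 siRNA (siHsp90-1 or siHsp90-2) at 150 nM final using Lipofectamine 2000. They were then incubated with inhibitor for 24 h and immunoblotted: RIPA lysis, 8–12% SDS-PAGE, PVDF, overnight primary antibodies, HRP secondaries, chemiluminescence, actin as loading control.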"}, "[4]": {"test_system": "CNE-2", "assay": "Induction of apoptosis in human CNE-2 cells assessed as Bcl-XL degradation at 70 nM incubated for 24 hrs in presence of HSP90-beta siRNA by immunoblot analysis", "assay_type": "functional, cell-based"}, "[5]": {"test_system": "CNE-2", "assay": "Antitumor activity against human CNE-2 cells xenografted in nu/nu mouse assessed as induction of tumor size shrinkage at 1 mg/kg, po for 32 days", "assay_type": "functional, organism-based", "settings": "time 32.0 day"}, "[6]": {"test_system": "CNE-2", "assay": "Antitumor activity against human CNE-2 cells xenografted in nu/nu mouse assessed as inhibition of tumor growth at 1 mg/kg, po for 32 days", "assay_type": "functional, organism-based", "settings": "time 32.0 day"}, "[7]": {"test_system": "CNE-2", "assay": "Antitumor activity against human CNE-2 cells xenografted in nu/nu mouse assessed as inhibition of tumor growth at 1 mg/kg, ip for 32 days", "assay_type": "functional, organism-based", "settings": "time 32.0 day"}, "[8]": {"assay": "Oral bioavailability in Kunming mouse at 2 mg/kg measured up to 6 hrs by HPLC analysis", "assay_type": "ADME, organism-based", "settings": "in vivo", "method_in_brief": "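Male Kunming mice, 9–11 weeks old, about 23 g, four per group, were given a single 2 mg/kg dose intravenously or orally. Blood was sampled at 0, 10, 15, 30 min and 1, 2, 4, 6 h. For each sample, 40 μL plasma was deproteinized with 200 μL acetonitrile and centrifuged 10 min at 12 000 rpm before analysis.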"}, "[9]": {"test_system": "CNE-2", "assay": "Cytotoxicity in human CNE-2 cells assessed as reduction in cell viability incubated for 48 hrs by MTT assay", "assay_type": "cell-based", "settings": "CNE-2, 48 h", "method_in_brief": "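Cells were seeded at 3 × 10³ cells per well and grown for 24 h at 37 °C in 5% CO₂. CNE2 was grown in RPMI 1640 and HeLa and HepG2 in DMEM, each with 10% FBS and 1% penicillin/streptomycin. Cells were exposed to 0−20 μM inhibitor for 48 h, with a DMSO solvent control. MTT (0.5 mg/mL) was then added for 3 h.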"}, "[10]": {"test_system": "CNE-2", "assay": "Induction of apoptosis in human CNE-2 cells assessed as early apoptosis cells level at 20 nM incubated for 12 hrs by Annexin-V/FITC staining based FACS analysis (reference value: 1.45%)", "assay_type": "cell-based", "settings": "cne-2, 12 h, 0.02 µM"}, "[11]": {"test_system": "CNE-2", "assay": "Induction of apoptosis in human CNE-2 cells assessed as necrosis cells level at 20 nM incubated for 12 hrs by Annexin-V/FITC staining based FACS analysis (reference value: 1.45%)", "assay_type": "cell-based", "settings": "cne-2, 12 h, 0.02 µM"}, "[12]": {"test_system": "CNE-2", "assay": "Induction of apoptosis in human CNE-2 cells assessed as early apoptosis cells level at 50 nM incubated for 12 hrs by Annexin-V/FITC staining based FACS analysis (reference value: 1.45%)", "assay_type": "cell-based", "settings": "cne-2, 12 h, 0.05 µM"}, "[13]": {"test_system": "CNE-2", "assay": "Induction of apoptosis in human CNE-2 cells assessed as late apoptosis cells level at 50 nM incubated for 12 hrs by Annexin-V/FITC staining based FACS analysis (reference value: 1.45%)", "assay_type": "cell-based", "settings": "cne-2, 12 h, 0.05 µM"}, "[14]": {"test_system": "CNE-2", "assay": "Induction of apoptosis in human CNE-2 cells assessed as viable cells level at 100 nM incubated for 12 hrs by Annexin-V/FITC staining based FACS analysis (reference value: 96.7%)", "assay_type": "cell-based", "settings": "read-out: Activity", "method_in_brief": "(§1)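 CNE2 cells (RPMI 1640 with 10% FBS) were seeded at 5 × 10⁴ cells per well. After 24 h they were treated with compound in 0.05% DMSO for 12 h. Cells were then washed twice with PBS, pelleted, and stained in binding buffer with Annexin V-FITC and PI for flow cytometry.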"}, "[15]": {"test_system": "CNE-2", "assay": "Induction of apoptosis in human CNE-2 cells assessed as early apoptosis cells level at 100 nM incubated for 12 hrs by Annexin-V/FITC staining based FACS analysis (reference value: 1.45%)", "assay_type": "cell-based", "settings": "cne-2, 12 h, 0.1 µM"}, "[16]": {"test_system": "CNE-2", "assay": "Induction of apoptosis in human CNE-2 cells assessed as late apoptosis cells level at 100 nM incubated for 12 hrs by Annexin-V/FITC staining based FACS analysis (reference value: 1.45%)", "assay_type": "cell-based", "settings": "cne-2, 12 h, 0.1 µM"}, "[17]": {"test_system": "CNE-2", "assay": "Induction of apoptosis in human CNE-2 cells assessed as viable cells level at 200 nM incubated for 12 hrs by Annexin-V/FITC staining based FACS analysis (reference value: 96.7%)", "assay_type": "cell-based", "settings": "read-out: Activity", "method_in_brief": "as §1"}, "[18]": {"test_system": "CNE-2", "assay": "Induction of apoptosis in human CNE-2 cells assessed as necrosis cells level at 200 nM incubated for 12 hrs by Annexin-V/FITC staining based FACS analysis (reference value: 1.45%)", "assay_type": "cell-based", "settings": "cne-2, 12 h, 0.2 µM"}, "[19]": {"test_system": "CNE-2", "assay": "Induction of apoptosis in human CNE-2 cells assessed as early apoptosis cells level at 500 nM incubated for 12 hrs by Annexin-V/FITC staining based FACS analysis (reference value: 1.45%)", "assay_type": "cell-based", "settings": "cne-2, 12 h, 0.5 µM"}, "[20]": {"test_system": "CNE-2", "assay": "Induction of apoptosis in human CNE-2 cells assessed as late apoptosis cells level at 500 nM incubated for 12 hrs by Annexin-V/FITC staining based FACS analysis (reference value: 1.45%)", "assay_type": "cell-based", "settings": "cne-2, 12 h, 0.5 µM"}, "[21]": {"test_system": "CNE-2", "assay": "Induction of apoptosis in human CNE-2 cells assessed as necrosis cells level at 70 nM incubated for 12 hrs by Annexin-V/FITC staining based FACS analysis (reference value: 1.49%)", "assay_type": "cell-based", "settings": "cne-2, 12 h, 0.07 µM"}, "[22]": {"test_system": "CNE-2", "assay": "Induction of apoptosis in human CNE-2 cells overexpressing HSP90 assessed as viable cells level at 70 nM incubated for 12 hrs by Annexin-V/FITC staining based FACS analysis (reference value: 93.2%)", "assay_type": "cell-based", "settings": "read-out: Activity"}, "[23]": {"test_system": "CNE-2", "assay": "Induction of apoptosis in human CNE-2 cells overexpressing HSP90 assessed as early apoptosis cells level at 70 nM incubated for 12 hrs by Annexin-V/FITC staining based FACS analysis (reference value: 3.1%)", "assay_type": "cell-based", "settings": "cne-2, 12 h, 0.07 µM"}, "[24]": {"test_system": "CNE-2", "assay": "Induction of apoptosis in human CNE-2 cells overexpressing HSP90 assessed as necrosis cells level at 70 nM incubated for 12 hrs by Annexin-V/FITC staining based FACS analysis (reference value: 1.49%)", "assay_type": "cell-based", "settings": "cne-2, 12 h, 0.07 µM"}}, "note": "pIC50: −log10 of the molar value. The source made the active and inactive calls. The calls are words filed in the database; no cut-off is given here."}
{"smiles": "CC(C)(C)c1ccc(Cn2cc(-c3cc(O)c(O)c(O)c3)nn2)cc1", "values": [{"measurement": "Activity", "setting": "[1]", "value": "Non-Toxic"}, {"measurement": "Activity", "setting": "[2]", "value": "Active"}, {"measurement": "Activity", "setting": "[3]", "value": "inactive"}, {"measurement": "Activity", "setting": "[4]", "value": "inactive"}, {"measurement": "Activity", "setting": "[5]", "value": "Active"}, {"measurement": "TGI", "setting": "[6]", "value": "Active"}, {"measurement": "TGI", "setting": "[7]", "value": "Active"}, {"measurement": "bioavailability", "setting": "[8]", "value": 12, "unit": "%"}, {"measurement": "pIC50", "setting": "[9]", "value": 7.40}, {"measurement": "Activity", "setting": "[10]", "value": 4.08, "unit": "%"}, {"measurement": "Activity", "setting": "[11]", "value": 0.17, "unit": "%"}, {"measurement": "Activity", "setting": "[12]", "value": 7.17, "unit": "%"}, {"measurement": "Activity", "setting": "[13]", "value": 15.3, "unit": "%"}, {"measurement": "viability at 0.1 µM", "setting": "[14]", "value": 78.6, "unit": "%"}, {"measurement": "Activity", "setting": "[15]", "value": 6.22, "unit": "%"}, {"measurement": "Activity", "setting": "[16]", "value": 15.6, "unit": "%"}, {"measurement": "viability at 0.2 µM", "setting": "[17]", "value": 75.1, "unit": "%"}, {"measurement": "Activity", "setting": "[18]", "value": 0.3, "unit": "%"}, {"measurement": "Activity", "setting": "[19]", "value": 33.6, "unit": "%"}, {"measurement": "Activity", "setting": "[20]", "value": 33.4, "unit": "%"}, {"measurement": "Activity", "setting": "[21]", "value": 1.2, "unit": "%"}, {"measurement": "viability at 0.07 µM", "setting": "[22]", "value": 94, "unit": "%"}, {"measurement": "Activity", "setting": "[23]", "value": 3.96, "unit": "%"}, {"measurement": "Activity", "setting": "[24]", "value": 0.64, "unit": "%"}]}
